Legend:
[1] = system: Rattus norvegicus; assay: Testosterone-suppressive activity in Crl:CD(SD) rat assessed as number of animal with plasma testosterone level below the limit of detection at 2 nmol/hr, sc through osmotic pumps measured after 6 days by RIA; type: functional
Summary of the method: (§1)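 Peptide was dissolved in distilled water or 50% DMSO as 0.1–2 mM pump solutions and delivered by ALZET osmotic pumps implanted subcutaneously in the back of 9-week-old male Crl:CD(SD) rats (n = 5) under ether. Controls received distilled-water pumps. After 6 days, rats were decapitated and plasma was recovered with aprotinin/EDTA. Testosterone was measured by RIA, and the number of rats below the detection limit (0.04 ng/mL) was counted.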

[2] = system: Rattus norvegicus; assay: Testosterone-suppressive activity in Crl:CD(SD) rat assessed as number of animal with plasma testosterone level below the limit of detection at 0.5 nmol/hr, sc through osmotic pumps measured after 6 days by RIA; type: functional; summary of the method: as §1
[3] = Mean residence time in Sprague-Dawley rat at 1 mg/kg, iv after 24 hrs by LC-MS/MS analysis; type: ADME, organism-based; parameters: dose 1 mg/kg, route intravenous; conditions: in vivo
Summary of the method: (§2)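 Male Crl:CD(SD) rats (3 per group) got a single intravenous dose of 1 mg/kg. Blood was drawn at 5, 10, 15 and 30 min and at 1, 2, 4, 8 and 24 h. Plasma proteins were removed with 0.2% formic acid/methanol and acetonitrile, and the supernatant was treated with 0.4% formic acid. Peptide was quantified by LC-MS. Noncompartmental parameters were derived per rat, reported as mean ± SD (n = 3).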

[4] = Tmax in Sprague-Dawley rat at 1 mg/kg, sc after 24 hrs by LC-MS/MS analysis; type: ADME, organism-based; parameters: dose 1 mg/kg, route subcutaneous; conditions: in vivo
Summary of the method: (§3)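 Single subcutaneous dose of 1 mg/kg in male Crl:CD(SD) rats, n = 3 per group. Blood was sampled from 5 min to 24 h (5, 10, 15, 30 min; 1, 2, 4, 8, 24 h). Plasma was deproteinized with formic acid/methanol and acetonitrile, and peptide levels were measured by LC-MS. Noncompartmental analysis per animal gave Cmax, Tmax, AUC0-24h, MRT and BA; values are mean ± SD (n = 3).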

[5] = Stability of the compound in aqueous solution assessed as residual ratio at pH 7 up to 1 week by HPLC analysis relative to initial level; type: physicochemical
Summary of the method: (§4)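 Peptides in aqueous solution at pH 1.2 (JP1, containing 10% acetonitrile), 3, 5 or 7 were kept in the dark at 37 °C for up to 2 weeks. Peptide remaining was quantified from HPLC peak area, with detection at 230–280 nm. The residual ratio (stability index) was expressed relative to the time-0 amount, taken as 100%.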

[6] = Stability of the compound in aqueous solution assessed as residual ratio at pH 7 up to 2 weeks by HPLC analysis relative to initial level; type: physicochemical; summary of the method: as §4
[7] = Stability of the compound in aqueous solution assessed as residual ratio at pH 5 up to 1 week by HPLC analysis relative to initial level; type: physicochemical; summary of the method: as §4
[8] = Stability of the compound in aqueous solution assessed as residual ratio at pH 3 up to 1 week by HPLC analysis relative to initial level; type: physicochemical; summary of the method: as §4
[9] = target: T1, KiSS-1 receptor (Homo sapiens, UniProt Q969F8); assay: Agonist activity at human KISS1R transfected in CHO cells assessed as intracellular calcium flux after 24 hrs by functional FLIPR assay; type: cell-based
T1 sequence (Q969F8 whole entry): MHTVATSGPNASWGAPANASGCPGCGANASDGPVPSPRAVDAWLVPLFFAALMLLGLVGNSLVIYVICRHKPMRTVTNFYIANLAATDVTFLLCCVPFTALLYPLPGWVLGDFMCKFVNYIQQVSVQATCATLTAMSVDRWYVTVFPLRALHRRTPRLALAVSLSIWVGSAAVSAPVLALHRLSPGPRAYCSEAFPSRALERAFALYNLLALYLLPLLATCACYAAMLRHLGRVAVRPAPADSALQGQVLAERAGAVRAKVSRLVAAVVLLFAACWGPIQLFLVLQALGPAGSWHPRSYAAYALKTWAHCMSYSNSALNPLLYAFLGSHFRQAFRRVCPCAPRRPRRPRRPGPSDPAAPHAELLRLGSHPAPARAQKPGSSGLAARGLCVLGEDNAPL
Summary of the method: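 CHO cells stably expressing human KISS1R were seeded at 15 000 cells/mL, cultured 24 h, then loaded with fluo-3 for 1 h at 37 °C in HBSS/HEPES (pH 7.4) with probenecid and FBS. Cells were washed in HBSS with 2.5 mM probenecid. Peptides came from 1 mM DMSO stocks diluted in buffer containing probenecid, 0.2% BSA and 0.1% CHAPS. Fluorescence was recorded on FLIPR for 3 min; peak counts over 0–180 s gave agonist activity.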

[10] = system: Rattus norvegicus; assay: Testosterone-suppressive activity in Crl:CD(SD) rat assessed as number of animal with plasma testosterone level below the limit of detection at 0.3 nmol/hr, sc through osmotic pumps measured after 6 days by RIA; type: functional; summary of the method: as §1
[11] = AUC (0 to 24 hrs) in Sprague-Dawley rat at 1 mg/kg, sc after 24 hrs by LC-MS/MS analysis; type: ADME, organism-based; parameters: time < 24 hr, dose 1 mg/kg, route subcutaneous; conditions: plasma; summary of the method: as §3
[12] = Volume of distribution at steady state in Sprague-Dawley rat at 1 mg/kg, iv after 24 hrs by LC-MS/MS analysis; type: ADME, organism-based; parameters: dose 1 mg/kg, route intravenous; conditions: in vivo, read-out: Vdss; summary of the method: as §2
[13] = Mean residence time in Sprague-Dawley rat at 1 mg/kg, sc after 24 hrs by LC-MS/MS analysis; type: ADME, organism-based; parameters: dose 1 mg/kg, route subcutaneous; conditions: in vivo; summary of the method: as §3
[14] = system: Rattus norvegicus; assay: Testosterone-suppressive activity in Crl:CD(SD) rat assessed as number of animal with plasma testosterone level below the limit of detection at 0.1 nmol/hr, sc through osmotic pumps measured after 6 days by RIA; type: functional; summary of the method: as §1
[15] = Stability of the compound in aqueous solution assessed as residual ratio at pH 3 up to 2 weeks by HPLC analysis relative to initial level; type: physicochemical; summary of the method: as §4
[16] = Stability of the compound in aqueous solution assessed as residual ratio at pH 5 up to 2 weeks by HPLC analysis relative to initial level; type: physicochemical; summary of the method: as §4
[17] = Cmax in Sprague-Dawley rat at 1 mg/kg, sc after 24 hrs by LC-MS/MS analysis; type: ADME, organism-based; parameters: dose 1 mg/kg, route subcutaneous; conditions: in vivo; summary of the method: as §3
[18] = Stability of the compound in aqueous solution (JP1) assessed as residual ratio at pH 1.2 up to 1 week by HPLC analysis relative to initial level; type: physicochemical; summary of the method: as §4
[19] = AUC (0 to 24 hrs) in Sprague-Dawley rat at 1 mg/kg, iv after 24 hrs by LC-MS/MS analysis; type: ADME, organism-based; parameters: time < 24 hr, dose 1 mg/kg, route intravenous; conditions: plasma; summary of the method: as §2
[20] = Bioavailability in Sprague-Dawley rat at 1 mg/kg, sc after 24 hrs by LC-MS/MS analysis; type: ADME, organism-based; conditions: in vivo; summary of the method: as §3
[21] = target: T1, KiSS-1 receptor; assay: Displacement of radioligand from human KISS1R transfected in CHO cells; type: cell-based
Summary of the method: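 Binding used membrane fractions prepared from CHO cells expressing recombinant human KISS1R.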

[22] = Stability of the compound in aqueous solution (JP1) assessed as residual ratio at pH 1.2 up to 2 weeks by HPLC analysis relative to initial level; type: physicochemical; summary of the method: as §4
[23] = target: T2, KiSS-1 receptor (Rattus norvegicus, UniProt Q924U1); assay: Agonist activity at rat KISS1R transfected in CHO cells assessed as intracellular calcium flux after 24 hrs by functional FLIPR assay; type: cell-based
T2 sequence (Q924U1 whole entry): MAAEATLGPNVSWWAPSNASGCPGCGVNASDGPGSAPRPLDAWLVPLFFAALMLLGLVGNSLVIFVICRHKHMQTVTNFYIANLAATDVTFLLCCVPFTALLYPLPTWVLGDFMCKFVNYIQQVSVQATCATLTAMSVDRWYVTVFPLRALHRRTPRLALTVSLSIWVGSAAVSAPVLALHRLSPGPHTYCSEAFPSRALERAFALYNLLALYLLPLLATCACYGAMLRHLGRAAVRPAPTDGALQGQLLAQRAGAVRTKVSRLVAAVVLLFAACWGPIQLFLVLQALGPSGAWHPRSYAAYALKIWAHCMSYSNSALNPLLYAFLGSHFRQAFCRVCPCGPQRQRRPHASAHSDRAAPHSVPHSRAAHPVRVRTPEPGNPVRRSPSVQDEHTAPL

[24] = Total clearance in Sprague-Dawley rat at 1 mg/kg, iv after 24 hrs by LC-MS/MS analysis; type: ADME, organism-based; parameters: dose 1 mg/kg, route intravenous; conditions: in vivo; summary of the method: as §2
[25] = C5min in Sprague-Dawley rat at 1 mg/kg, iv after 5 mins by LC-MS/MS analysis; conditions: in vivo, read-out: Cmin
[26] = target: T2, KiSS-1 receptor; assay: Displacement of radioligand from rat KISS1R transfected in CHO cells; type: cell-based
[27] = system: Rattus norvegicus; assay: Testosterone-suppressive activity in Crl:CD(SD) rat assessed as number of animal with plasma testosterone level below the limit of detection […], sc through osmotic pumps measured after 6 days by RIA; type: functional

SMILES | EC50 [9] [nM] | Ki [21] [nM] | EC50 [23] [nM] | Activity [1] [%] | Activity [2] [%] | Activity [14] | other results
CNC(=N)NCCC[C@H](NC(=O)[C@H](CC(C)C)NC(=O)NNC(=O)[C@H](Cc1ccccc1)NC(=O)[C@@H](NC(=O)[C@H](CC(N)=O)NC(=O)[C@@H](Cc1c[nH]c2ccccc12)NC(=O)[C@H](N)Cc1ccc(O)cc1)[C@@H](C)O)C(=O)N[C@@H](Cc1c[nH]c2ccccc12)C(N)=O | 1 | 0.036 | 4.1 | 100 | 60 | 0 rats (n = 5) | MRT [3]: 43.8 min; Tmax [4]: 11.4 min; remaining at 168 h [5]: 84.9%; remaining at 336 h [6]: 72.8%; remaining at 168 h [7]: 98.8%; remaining at 168 h [8]: 98.7%; Activity [10]: 60%; AUC(0-t) at 24 h [11]: 46 ng·h/mL; Vd [12]: 1.46 L/kg; MRT [13]: 52.8 min; remaining at 336 h [15]: 98.2%; remaining at 336 h [16]: 96.5%; Cmax [17]: 47 ng/mL; remaining at 168 h [18]: 64.9%; AUC(0-t) at 24 h [19]: 503 ng·h/mL; bioavailability [20]: 9.2%; remaining at 336 h [22]: 39.1%; clearance [24]: 33.3 mL/min/kg; concentration at 5 min [25]: 1440 ng/mL
CNC(=N)NCCC[C@H](NC(=O)[C@H](CC(C)C)NC(=O)NNC(=O)[C@H](Cc1ccccc1)NC(=O)[C@@H](NC(=O)[C@H](CC(N)=O)NC(=O)[C@@H](Cc1c[nH]c2ccccc12)NC(=O)[C@H](N)Cc1ccc(O)cc1)C(C)C)C(=O)N[C@@H](Cc1c[nH]c2ccccc12)C(N)=O | 0.31 | 0.028 | 2.2 | – | 0 | – | –
CNC(=N)NCCC[C@H](NC(=O)[C@H](CC(C)C)NC(=O)NNC(=O)[C@H](Cc1ccccc1)NC(=O)[C@@H](NC(=O)[C@H](CC(N)=O)NC(=O)[C@@H](Cc1c[nH]c2ccccc12)NC(=O)CCc1ccc(O)cc1)[C@@H](C)O)C(=O)N[C@@H](Cc1c[nH]c2ccccc12)C(N)=O | 0.3 | 0.039 | 1.1 | – | – | 100% | Activity [27]: 0 animals

Further compounds by falling EC50 [9], results first:

EC50 [9] [nM] | Ki [21] [nM] | EC50 [23] [nM] | SMILES | Activity [1] [%] | Activity [2] [%] | Activity [14] | other results
0.7 | 0.2 | 9.3 | CNC(=N)NCCC[C@H](NC(=O)[C@H](CC(C)C)NC(=O)NNC(=O)[C@H](Cc1ccccc1)NC(=O)[C@H](CO)NC(=O)[C@H](C)NC(=O)[C@@H](Cc1ccncc1)NC(=O)[C@H](N)Cc1ccc(O)cc1)C(=O)N[C@@H](Cc1c[nH]c2ccccc12)C(N)=O | 0 | – | – | Ki [26]: 3.6 nM
0.44 | 0.027 | 1.7 | CNC(=N)NCCC[C@H](NC(=O)[C@H](CC(C)C)NC(=O)NNC(=O)[C@H](Cc1ccccc1)NC(=O)[C@@H](NC(=O)[C@H](CC(N)=O)NC(=O)[C@@H](Cc1c[nH]c2ccccc12)NC(=O)[C@@H](Cc1ccc(O)cc1)NC(=O)c1ccccc1)[C@@H](C)O)C(=O)N[C@@H](Cc1c[nH]c2ccccc12)C(N)=O | – | – | 0 rats (n = 5) | –

From ChEMBL document CHEMBL3352485 (J Med Chem, 2014)
